Results on two compounds are retold here after ChEMBL document CHEMBL3286242, “Design, synthesis and biological evaluation of arylcinnamide hybrid derivatives as novel anticancer agents” (Eur J Med Chem, 2014).

The structures appear in SMILES notation. Calls of active or inactive are those of the source. No cut-off for these calls is given here. Bounds are passed on as bounds.

The subject of data set [1] is HeLa. Put plainly: Cytotoxicity against human HeLa cells assessed as growth inhibition after 72 hrs by MTT assay. It counts as functional, cell-based.
Another data set relates to HT-29. Nature of the data set: Cytotoxicity against human HT-29 cells assessed as growth inhibition after 72 hrs by MTT assay. It counts as functional, cell-based. The following applies: HT-29, 72 h.
Data set [2] concerns LoVo. Put plainly: Cytotoxicity against human LoVo cells assessed as growth inhibition after 72 hrs by MTT assay. It counts as functional, cell-based. (Tetrazolium dyes change colour on reduction, which living cells bring about.)
The subject of data set [3] is CCRF-CEM. Put plainly: Cytotoxicity against human CEM cells assessed as growth inhibition after 72 hrs by MTT assay. It is filed as functional, cell-based.
The subject of the next data set is Jurkat. Put plainly: Cytotoxicity against human Jurkat cells assessed as growth inhibition after 72 hrs by MTT assay. It counts as functional, cell-based.
The nature of data set [4]: Cytotoxicity against human SEM cells assessed as growth inhibition after 72 hrs by MTT assay. It is filed as functional, cell-based.
Another data set relates to MCF7. Put plainly: Cytotoxicity against human MCF7 cells assessed as growth inhibition after 72 hrs by MTT assay. The conditions noted are these: MCF7, 72 h. It is filed as functional, cell-based.
The test system of data set [5] is PBMC. Put plainly: Cytotoxicity against human resting PBMC assessed as growth inhibition after 72 hrs by MTT assay. It counts as cell-based. In short, it runs like this: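 Healthy-donor PBMC from Lymphoprep gradient, rested overnight in RPMI-1640/10% FBS; non-adherent cells at 5 × 10^5 cells/mL without PHA, treated 72 h with varying concentrations; viability by MTT; IC50 mean ± SEM, three separate experiments.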

The subject of data set [6] is PBMC. Nature of the data set: Cytotoxicity against human PHA-stimulated PBMC assessed as growth inhibition after 72 hrs by MTT assay. It counts as functional, cell-based.
Data set [7] can be described thus: Selectivity ratio of IC50 for human resting PBMC to IC50 for human Jurkat cells. It is filed as ADME, cell-based. The following applies: resting PBMC versus Jurkat cells, read-out: Ratio IC50.
Data set [8] is described as follows: Selectivity ratio of IC50 for human resting PBMC to IC50 for human CEM cells. It counts as ADME, cell-based, CCRF-CEM. The following applies: resting PBMC versus CEM cells, read-out: Ratio IC50.
Data set [9] in a line: Cytotoxicity against human LoVo/DX cells assessed as growth inhibition after 72 hrs by MTT assay. It counts as functional, cell-based.
Data set [10] in a line: Cytotoxicity against human CEM/VBL100 cells assessed as growth inhibition after 72 hrs by MTT assay. It counts as functional, cell-based. The conditions noted are these: CEM/VBL100, 72 h.
Data set [11] has as its system LoVo. Nature of the data set: Resistance ratio of IC50 for human LoVo/DX cells to IC50 for human LoVo cells. It counts as functional. In short, it runs like this:
(§1)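 Ratio of IC50 in resistant line to IC50 in parental line (CEMVbl-100/CEM; LoVoDoxo/LoVo), each IC50 from 72 h MTT dose–response curves, ≥3 independent experiments.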

For data set [12], the system named is CCRF-CEM. Put plainly: Resistance ratio of IC50 for human CEM/VBL100 cells to IC50 for human CEM cells. It counts as functional. In short, it runs like this: as §1
Another data set addresses Tubulin (Bos taurus) (UniProt Q6B856+Q862L2+Q862F3). Put plainly: Inhibition of bovine brain tubulin polymerization at 20 uM by turbidimetry. The essentials: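 Purified bovine brain tubulin (10 μM) preincubated with compound in glutamate buffer at 30 °C, cooled to 0 °C, GTP added, then warmed to 30 °C in cuvettes; assembly followed turbidimetrically; concentrations up to 20 μM.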

Data set [13] concerns HeLa. Nature of the data set: Induction of apoptosis in human HeLa cells assessed as increase in Bid protein expression at 1 uM after 24 hrs by Western blotting analysis. It is filed as functional, cell-based. (A western blot detects proteins with antibodies after separation by electrophoresis.)
The test system of data set [14] is HeLa. Nature of the data set: Induction of apoptosis in human HeLa cells assessed as increase in Bax protein expression at 1 to 2.5 uM after 24 to 48 hrs by Western blotting analysis. It counts as functional, cell-based.
Data set [15] has as its system HeLa. Nature of the data set: Induction of apoptosis in human HeLa cells assessed as increase in Bak protein expression at 1 to 2.5 uM after 24 to 48 hrs by Western blotting analysis. It counts as functional, cell-based.
Another data set addresses Tubulin (Homo sapiens) (UniProt P68371+Q9H4B7+P0DPH7+P68366+Q13509+Q71U36+P04350+Q3ZCM7+P07437+P68363+Q9BQE3+Q6PEY2+Q13885+Q9BVA1+Q9BUF5). Nature of the data set: Inhibition of tubulin polymerization in human HeLa cells assessed as microtubule disruption at 2.5 to 5 uM after 24 hrs by immunofluorescence microscopy relative to untreated control. It counts as cell-based. The essentials:
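HeLa cells exposed 24 h to 2.5 or 5.0 μM versus untreated; fixed in cold 4% formaldehyde 15 min, stained with anti-β-tubulin monoclonal (1:1000) and Alexa secondary (1:2000), DAPI counterstain; imaged by confocal microscopy at 20×.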

The test system of data set [16] is HeLa. Nature of the data set: Cell cycle arrest in human HeLa cells assessed as accumulation at G2/M phase after 24 hrs by propidium iodide staining-based flow cytometry. It is filed as functional. In short, it runs like this:
(§2)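 HeLa cells in exponential growth (2.5 × 10^5) treated 24 h at various concentrations; ethanol-fixed (70%, ice-cold), lysed with RNase A/0.1% Triton X-100, PI-stained; DNA content by flow cytometry, phase percentages from DNA histograms.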
(A flow cytometer gives signals particle by particle.)

Data set [17] has as its system HeLa. Put plainly: Cell cycle arrest in human HeLa cells assessed as reduction in S phase after 24 hrs by propidium iodide staining-based flow cytometry. It is filed as functional. The essentials: as §2
Data set [18] deals with HeLa. Nature of the data set: Induction of apoptosis in human HeLa cells at 0.62 to 5 uM after 24 to 48 hrs by Annexin V/FITC staining-based flow cytometry. It is filed as functional, cell-based. In short, it runs like this:
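HeLa cells treated 24 or 48 h at indicated concentrations, then stained with annexin-V-FITC plus PI; flow cytometry with 488 nm excitation, 525 and 585 nm emission; live, early/late apoptotic and necrotic populations distinguished; means of three independent experiments.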

Data set [19] deals with HeLa. Nature of the data set: Induction of apoptosis in human HeLa cells assessed as caspase activation at 2.5 uM after 48 hrs in presence of pan-caspase inhibitor z-VAD.fmk. It is filed as functional, cell-based. In short, it runs like this:
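HeLa cells given 2.5 μM compound for 48 h with or without 100 μM z-VAD.fmk pan-caspase inhibitor; viability measured; means ± SEM of three independent experiments, Student's t-test.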

Data set [20] deals with HeLa. Nature of the data set: Induction of apoptosis in human HeLa cells assessed as reduction in Bcl-2 protein expression at 1 to 2.5 uM by Western blotting analysis. It counts as functional, cell-based. The following applies: TDE = time-dependent effect. The essentials:
(§3)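 HeLa cells treated at indicated concentrations and times; washed in cold PBS, lysed 30 min at 0 °C, cleared at 15 000 × g; 20 μg protein resolved on 7.5–15% gradient SDS-PAGE, blotted to PVDF, primary antibodies 2 h room temperature, peroxidase secondary 60 min, ECL detection; β-actin reprobe for loading.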

Data set [21] deals with HeLa. Nature of the data set: Induction of apoptosis in human HeLa cells assessed as caspase-3 activation after 24 to 48 hrs by Western blotting analysis. It counts as functional, cell-based. In short, it runs like this: as §3
In data set [22] the test system is HeLa. Put plainly: Induction of apoptosis in human HeLa cells assessed as caspase-3 activation at 1 to 2.5 uM by Western blotting analysis. It is filed as functional, cell-based. The following applies: TDE = time-dependent effect. In short, it runs like this: as §3
The subject of data set [23] is HeLa. Nature of the data set: Induction of apoptosis in human HeLa cells assessed as PARP cleavage after 24 to 48 hrs by Western blotting analysis. It counts as functional, cell-based. The essentials:
as §3

In data set [24] the test system is HeLa. Nature of the data set: Induction of apoptosis in human HeLa cells assessed as PARP cleavage at 1 to 2.5 uM by Western blotting analysis. It is filed as functional, cell-based. The following applies: TDE = time-dependent effect. In short, it runs like this:
as §3

The subject of data set [25] is HeLa. Nature of the data set: Induction of apoptosis in human HeLa cells assessed as caspase-9 activation at 1 to 2.5 uM after 24 to 48 hrs by Western blotting analysis. It is filed as functional, cell-based. In short, it runs like this: as §3
Data set [26] relates to HeLa. Nature of the data set: Induction of apoptosis in human HeLa cells assessed as caspase-8 activation at 1 to 2.5 uM after 24 to 48 hrs by Western blotting analysis. It counts as functional, cell-based. In short, it runs like this: as §3
In data set [27] the test system is HeLa. Nature of the data set: Induction of apoptosis in human HeLa cells assessed as reduction in Bcl-2 protein expression at 1 to 2.5 uM after 48 hrs by Western blotting analysis. It counts as functional, cell-based. The essentials: as §3
Data set [28] concerns HeLa. Nature of the data set: Induction of apoptosis in human HeLa cells assessed as reduction in Mcl-1 protein expression at 2.5 uM after 48 hrs by Western blotting analysis. It is filed as functional, cell-based. The essentials: as §3
In data set [29] the test system is HeLa. Nature of the data set: Induction of DNA damage in human HeLa cells assessed as increase in gammaH2A.X protein expression at 1 to 2.5 uM after 48 hrs by Western blotting analysis. It is filed as functional, cell-based.
The test system of data set [30] is HeLa. Nature of the data set: Induction of apoptosis in human HeLa cells assessed as GSH depletion after 24 hrs by CMFDA staining-based flow cytometry. It counts as functional, cell-based. The essentials:
(§4)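 HeLa cells treated 24 h with compound, alone or with 100 μM NAC; harvested and loaded with 5 μM CMFDA, 30 min at 37 °C; intracellular GSH read as CMFDA fluorescence by flow cytometry; means ± SEM.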

Data set [31] has as its system HeLa. Put plainly: Induction of apoptosis in human HeLa cells assessed as GSH depletion at 1 to 2.5 uM after 24 hrs by CMFDA staining-based flow cytometry in presence of N-acetylcysteine. It is filed as functional, cell-based. The essentials:
as §4

For a further data set, the system named is L1210. Put plainly: Cytotoxicity against mouse L1210 cells. It counts as functional, cell-based.

Regarding `C=C(Br)C(=O)Nc1cccc(/C=C/C(=O)Nc2ccc(N3CCOCC3)cc2)c1`, the IC50 (usually the concentration that gives 50% inhibition) in the data set on HeLa [1] was determined as 430 nM; in the data set on HT-29, 1600 nM; in the data set with LoVo [2], 510 nM; in the data set with CCRF-CEM [3], 610 nM; in the data set on Jurkat it was 40 nM; in data set [4], 57 nM. Further, the IC50 was 2600 nM in the data set with MCF7; 4 µM in the data set with PBMC [5]; 500 nM with PBMC [6]; 1050 nM in data set [9]; 410 nM in data set [10]. Also, the selectivity ratio in data set [7] and in data set [8] was 10 throughout. Moreover, the results for the “Ratio IC50” value in the data set with LoVo [11] and in the data set with CCRF-CEM [12] were 2 and 0.7, respectively. The inhibition entry at Tubulin (Bos taurus) and on Tubulin (Homo sapiens) was “inactive” each time. Further, the result in the data set on HeLa [13], with HeLa [14], with HeLa [15], with HeLa [19], in the data set with HeLa [25] and in the data set with HeLa [31] was inactive. For the same compound, the Activity result with HeLa [16] is “Dose-dependent effect”; in the data set with HeLa [20], “tde”; with HeLa [21] it was “Dose-dependent effect”; in the data set with HeLa [22], “tde”; with HeLa [23], “Dose-dependent effect”; in the data set with HeLa [24] it was “tde”. For the same compound, the Activity result in the data set on HeLa [30] is “Dose-dependent effect”. Besides, the outcome with HeLa [17], in the data set with HeLa [18], in the data set on HeLa [26], in the data set with HeLa [27], with HeLa [28] and with HeLa [29] was Active.
On to `C=C(Br)C(=O)O`, for which, in the data set on L1210, the IC50 was over 120 µM.
